Assay results as given in the RNAGym collection of RNA variant scans (doi:10.1126/science.aae0568).
Variants at the floor of the assay were thinned out.

B1: tRNA (parent)
chain: GUUCCGUUGGCGUAAUGGUAACGCGUCUCCCUCCUAAGGAGAAGACUGCGGGUUCGAGUCCCGUACGGAACG

Variants of: B1
Experiment: yeast fitness relative to wild type (ratio to wild type); higher = fitter; tRNA-Arg(CCU), competitive growth, 37 C, YPD
Method in brief: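 Gene amplicons from the start population and from each of six end populations were read by 100-nucleotide paired-end sequencing. Those end populations came from pooled Saccharomyces cerevisiae strains carrying tRNA-Arg(CCU) gene variants at the native locus, competed in YPD at 37°C for 24 hours. Fitness relative to wild type was worked out from changes in genotype frequencies. Genotypes needed ≥ 100 starting reads, and estimates < 0.5 were set to 0.5.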

Variant	yeast fitness
GUUCCGUUGGCGUAAUGGUAACGCGUCUCCCUCCUAAGGAGAAGAAUGCGGGUUCGAGUCCCGUACGGAUCG	1.04
GUUCCGUUGGCGUAAUGGUAACGCGUCUCCCUCCUAAGGAGAAGUCCGCGGGUUCGAGUCCCGUACGGAACG	0.995
GUUCCGUUGGCGUAAUGGUAACGCGUCUCCCUCCUAAGGAGAAGUCAGCGGGUUCGAGUCCCGUACGGAACG	0.786
GUUCCGUUGGCGUAAUGGUAACGCGUCUCCCUCCUAAGGAGAAGAAUGCGGGUUCGAGUCCUGUACGGUACG	0.735
GUUCCGUUGGCGUAAUGGUAACGCGUCUCCCUCCUAAGGAGAAGGCCGCGGGUUCGAGUCCAGUUAGGAACG	≤ 0.5
GUUCCGUUGGCGUAAUGGUAACGCGUCUCCCUCCUAAGGAGAAGAUUGAGGGUUUGAGUCCCGUACGGAACG	0.678
GUUCCGUUGGCGUAAUGGUAACGCGUCUCCCUCCUAAGGAGAAGGCUGCGGGGUCGAGUCCCGUAUGGUACG	≤ 0.5
GUUCCGUUGGCGUAAUGGUAACGCGUCUCCCUCCUAAGGAGAAGAUUGCGGGUUCGAGUCCCGUAGUGAACG	≤ 0.5
GUUCCGUUGGCGUAAUGGUAACGCGUCUCCCUCCUAAGGAGAAGUCUGCGGGUUCGAGUCCCGUACGGACCG	0.987
GUUCCGUUGGCGUAAUGGUAACGCGUCUCCCUCCUAAGGAGAAGAUUGCGCGUUCGAGUCCCGAACGGAACG	≤ 0.5
GUUCCGUUGGCGUAAUGGUAACGCGUCUCCCUCCUAAGGAGAAGUCUGCGGGUUCGAGUCCCGUACGGCACG	1.04
GUUCCGUUGGCGUAAUGGUAACGCGUCUCCCUCCUAAGGAGAAGUCUGCGGGUUCGAGUCCCGUACGGUACG	1.05
GUUCCGUUGGCGUAAUGGUAACGCGUCUCCCUCCUAAGGAGAAGAGUGCGGGUUCGAGUCCAGUACGGAACG	0.873
GUUCCGUUGGCGUAAUGGUAACGCGUCUCCCUCCUAAGGAGAAGAGUGCGAAUUCGAGUCCCGUACGGAACG	0.566
GUUCCGUUGGCGUAAUGGUAACGCGUCUCCCUCCUAAGGAGAAGAAUGCAGGUUCGAGUCCCGUACGGAACG	0.925
GUUCCGUUGGCGUAAUGGUAACGCGUCUCCCUCCUAAGGAGAAGUCUGCGGGUUGGAGUCCCGUACGGAACG	0.528
GUUCCGUUGGCGUAAUGGUAACGCGUCUCCCUCCUAAGGAGAAGUCUGCGGGUUAGAGUCCCGUACGGAACG	0.566
GUUCCGUUGGCGUAAUGGUAACGCGUCUCCCUCCUAAGGAGAAGUCUGCGGGUUCGAGUCCCCUACGGAACG	0.542
GUUCCGUUGGCGUAAUGGUAACGCGUCUCCCUCCUAAGGAGAAGAUUCCGGGUUCGAGUCCCGUACGGAACG	0.951

Variant	yeast fitness
GUUCCGUUGGCGUAAUGGUAACGCGUCUCCCUCCUAAGGAGAAGAUUGCGGGUUCAAGUCCCGUACAGAACG	0.686
GUUCCGUUGGCGUAAUGGUAACGCGUCUCCCUCCUAAGGAGAAGUCUGGGGGUUCGAGUCCCGUACGGAUCG	0.63
GUUCCGUUGGCGUAAUGGUAACGCGUCUCCCUCCUAAGGAGAAGAGUGCGGGUACGAGUCCCGUACGGAACG	0.702
GUUCCGUUGGCGUAAUGGUAACGCGUCUCCCUCCUAAGGAGAAGAGUGCGGGUGCGAGUCCCGUACGGAACG	0.527
GUUCCGUUGGCGUAAUGGUAACGCGUCUCCCUCCUAAGGAGAAGUAUGCGUGUUCGAGUCCCGUACGGAACG	≤ 0.5
GUUCCGUUGGCGUAAUGGUAACGCGUCUCCCUCCUAAGGAGAAGAAUGCGGGUCCGAGUCCCGUACGGAACG	0.888
GUUCCGUUGGCGUAAUGGUAACGCGUCUCCCUCCUAAGGAGAAGAGUGCGGGUUCGAAUCCCGUACGGAACG	0.989
GUUCCGUUGGCGUAAUGGUAACGCGUCUCCCUCCUAAGGAGAAGUCUGCGGAUUCGAGUCCCGUACGGAUCG	0.574
GUUCCGUUGGCGUAAUGGUAACGCGUCUCCCUCCUAAGGAGAAGGCUGCGGGUUCGAAUCCCGUUCGGAACG	0.741
GUUCCGUUGGCGUAAUGGUAACGCGUCUCCCUCCUAAGGAGAAGAUUGCGGGUUCGAGUGCGGUACGGAACG	≤ 0.5
GUUCCGUUGGCGUAAUGGUAACGCGUCUCCCUCCUAAGGAGAAGGCUGCGAGUUCGAGCCCCGUACGGAACG	≤ 0.5
GUUCCGUUGGCGUAAUGGUAACGCGUCUCCCUCCUAAGGAGAAGAGUACGGGUUCGAGUCCCGUACGGAACG	0.998
GUUCCGUUGGCGUAAUGGUAACGCGUCUCCCUCCUAAGGAGAAGUCUACGGGUUCGAGUCCCGUAGGGAACG	≤ 0.5
GUUCCGUUGGCGUAAUGGUAACGCGUCUCCCUCCUAAGGAGAAGGCGGCGGGUUCGAGUCCCGUACGGAACG	0.756
GUUCCGUUGGCGUAAUGGUAACGCGUCUCCCUCCUAAGGAGAAGGCUGCGGGUUCGAAUCCCGUACGGAACG	1.04
GUUCCGUUGGCGUAAUGGUAACGCGUCUCCCUCCUAAGGAGAAGAAUGCGGGUUCGAGUCCCGUACCGAACG	0.896
GUUCCGUUGGCGUAAUGGUAACGCGUCUCCCUCCUAAGGAGAAGAAUGCGGGUUCGAGUUCCGUACGGAACG	0.83
GUUCCGUUGGCGUAAUGGUAACGCGUCUCCCUCCUAAGGAGAAGAUUCCGGGUUCGAGUCCUGUACGGAACG	1.03
GUUCCGUUGGCGUAAUGGUAACGCGUCUCCCUCCUAAGGAGAAGGCUGCAGGUCCGAGUCCCGUACGGAACG	≤ 0.5
